# Source: ChEMBL document CHEMBL2177092, “Phosphoramidate ProTides of the anticancer agent FUDR successfully deliver the preformed bioactive monophosphate in cells and confer advantage over the parent nucleoside” (J Med Chem, 2011)
# Key:
# [1] = Stability of the compound in potassium phosphate buffer at pH 7.4 assessed as E.coli thymidine phosphorylase-mediated release of 5-FU after 5 mins by [19F] NMR spectroscopy; format: ADME; conditions: pH 7.4, 5 min
# Method in brief: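 Compound (6.0 mg) in methanol-d4 plus 300 mM potassium phosphate buffer pH 7.4. […] 19F NMR recorded at 5 min, 14 h and 72 h at 25 °C, with 5-FU identified by its signal near δF 169.50 ppm.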
# HeLa [2] = assay: Cytostatic activity against thymidine-kinase deficient human HeLa cells […]; format: functional, cell-based
# CCRF-CEM [3] = assay: Cytostatic activity against thymidine-kinase deficient human CEM cells after 72 hrs by cell counting; format: functional, cell-based
# Method in brief: (§1)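 Suspension leukemia cells in DMEM with 10% FBS, 10 mM Hepes and 1 mM sodium pyruvate at 37 °C under 5% CO2. Seeded at 60 000 cells/well with graded compound levels. Grown 48 h (L1210) or 72 h (CEM), then counted by Coulter counter. Mean ± SD of two to four independent experiments.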
# L1210 [4] = assay: Cytostatic activity against thymidine-kinase deficient mouse L1210 cells after 48 hrs by cell counting; format: functional, cell-based; conditions: L1210, 48 h; method in brief: as §1
# CCRF-CEM [5] = assay: Ratio of IC50 for human CEM cells expressing human ENT1 transporter in presence of NBMPR to IC50 for human CEM cells expressing human ENT1 transporter; format: functional
# Method in brief: (§2)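 Human T-lymphocyte CEM cells with (CEM/hEnt-1) or lacking (CEM/hEnt-0) the hENT1 transporter were seeded at 60 000 cells/well with graded compound concentrations. Transporter-inhibition runs added dipyridamole (10 μM) or NBMPR (10 μM) to CEM/hEnt-1 cells. […] Ratios are formed against untreated CEM/hEnt-1 IC50. Mean of 2–4 experiments.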
# CCRF-CEM [6] = assay: Ratio of IC50 for human CEM cells expressing human ENT1 transporter in presence of dipyridamole to IC50 for human CEM cells expressing human ENT1 transporter; format: functional; method in brief: as §2
# CCRF-CEM [7] = assay: Ratio of IC50 for ENT1 transporter-deficient human CEM cells to IC50 for human CEM cells expressing human ENT1 transporter after 72 hrs by cell counting; format: functional; method in brief: as §2
# CCRF-CEM [8] = assay: Cytostatic activity against human CEM cells expressing human ENT1 transporter after 72 hrs by cell counting in presence of NBMPR; format: functional, cell-based
# Method in brief: (§3)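 CEM/hEnt-1 cells with 10 μM dipyridamole or 10 μM NBMPR added alongside graded compound levels, in DMEM with 10% FBS, 10 mM Hepes and 1 mM sodium pyruvate at 37 °C under 5% CO2. Seeded at 60 000 cells/well, counted by Coulter counter after 3 days.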
# CCRF-CEM [9] = assay: Cytostatic activity against human CEM cells expressing human ENT1 transporter after 72 hrs by cell counting in presence of dipyridamole; format: functional, cell-based; method in brief: as §3
# CCRF-CEM [10] = assay: Cytostatic activity against human CEM cells expressing human ENT1 transporter after 72 hrs by cell counting; format: functional, cell-based
# Method in brief: (§4)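 Suspension leukemia cells in DMEM with 10% FBS, 10 mM Hepes and 1 mM sodium pyruvate at 37 °C under 5% CO2. Seeded at 60 000 cells/well with graded compound levels. Grown 48 h (L1210) or 72 h (CEM), then counted by Coulter counter. […] Mean ± SD of two to four independent experiments.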
# CCRF-CEM [11] = assay: Cytostatic activity against ENT1 transporter-deficient human CEM cells after 72 hrs by cell counting; format: functional, cell-based; method in brief: as §4
# L1210 [12] = assay: Ratio of IC50 for Mycoplasma hyorhinis-infected mouse L1210 cells to IC50 for mouse L1210/0 cells after 48 hrs by cell counting; format: functional
# Method in brief: (§5)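 Murine L1210/0 cells were compared with L1210/TK cells, selected for resistance to 5-bromo-2'-dUrd, and with L1210.Hyor cells, chronically infected with Mycoplasma hyorhinis. Cells were grown in DMEM with 10% FBS, 10 mM Hepes and 1 mM pyruvate at 37 °C and 5% CO2, then seeded at 60 000 cells/well with compound. They were Coulter-counted after 48 h. […] Mean of 2–4 experiments.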
# L1210 [13] = assay: Cytostatic activity against Mycoplasma hyorhinis-infected mouse L1210 cells after 48 hrs by cell counting; format: functional, cell-based; conditions: L1210, 48 h; method in brief: as §1
# [14] = Ratio of 5-FU IC50 to compound IC50 for mouse L1210/0 cells after 48 hrs by cell counting; format: functional
# L1210 [15] = assay: Ratio of IC50 for thymidine-kinase deficient mouse L1210 cells to IC50 for mouse L1210/0 cells after 48 hrs by cell counting; format: functional; method in brief: as §5
# HeLa [16] = assay: Cytostatic activity against human HeLa cells […] by cell counting; format: functional, cell-based
# CCRF-CEM [17] = assay: Cytostatic activity against human CEM/0 cells after 72 hrs by cell counting; format: functional, cell-based; method in brief: as §4
# [18] = Cytostatic activity against mouse L1210/0 cells after 48 hrs by cell counting; format: functional, cell-based; conditions: L1210/0, 48 h; method in brief: as §1
Compound,Stability [1],IC50 (HeLa [2]) [µM],IC50 (CCRF-CEM [3]) [µM],IC50 (L1210 [4]) [µM],Ratio IC50 (CCRF-CEM [5]),Ratio IC50 (CCRF-CEM [6]),Ratio IC50 (CCRF-CEM [7]),IC50 (CCRF-CEM [8]) [µM],IC50 (CCRF-CEM [9]) [µM],IC50 (CCRF-CEM [10]) [µM],IC50 (CCRF-CEM [11]) [µM],Ratio IC50 (L1210 [12]),IC50 (L1210 [13]) [µM],Ratio IC50 [14],Ratio IC50 (L1210 [15]),IC50 (HeLa [16]) [µM],IC50 (CCRF-CEM [17]) [µM],IC50 [18] [µM]
O=c1[nH]cc(F)c(=O)[nH]1 [FLUOROURACIL],Unstable,0.23,12,0.32,,,,,,,,,,,,,,
C[C@H](NP(=O)(OC[C@H]1O[C@@H](n2cc(F)c(=O)[nH]c2=O)C[C@@H]1O)Oc1cccc2ccccc12)C(=O)OCc1ccccc1 (mixture of isomers) [FOSIFLOXURIDINE NAFALBENAMIDE],,2.5,0.31,0.045,2,2,7,0.26,0.13,0.05,0.6,2.27,0.025,30,5,0.065,0.068,0.011
CCOC(=O)C(C)(C)NP(=O)(OC[C@H]1O[C@@H](n2cc(F)c(=O)[nH]c2=O)C[C@@H]1O)Oc1ccccc1 (mixture of isomers),,17,22,4.6,2,2,7,2.56,2.35,0.37,5.8,8.7,0.26,,,0.59,0.65,0.03
CC(C)(NP(=O)(OC[C@H]1O[C@@H](n2cc(F)c(=O)[nH]c2=O)C[C@@H]1O)Oc1ccccc1)C(=O)OCc1ccccc1 (mixture of isomers),,3.7,4.8,0.18,2,2,7,0.61,0.26,0.17,1.2,0.69,0.02,,,0.24,0.23,0.029
CC(C)(NP(=O)(OC[C@H]1O[C@@H](n2cc(F)c(=O)[nH]c2=O)C[C@@H]1O)Oc1cccc2ccccc12)C(=O)OCc1ccccc1 (mixture of isomers),,3.1,2.4,0.13,2,2,7,0.28,0.16,0.05,0.4,2.4,0.045,,,0.078,0.16,0.019
CCCOC(=O)[C@H](C)NP(=O)(OC[C@H]1O[C@@H](n2cc(F)c(=O)[nH]c2=O)C[C@@H]1O)Oc1cccc2ccccc12 (mixture of isomers),,2.5,1.1,0.16,,,,,,,,1.2,0.036,,,0.11,0.14,0.03
CC(C)[C@H](NP(=O)(OC[C@H]1O[C@@H](n2cc(F)c(=O)[nH]c2=O)C[C@@H]1O)Oc1cccc2ccccc12)C(=O)OC1CCCCC1 (mixture of isomers),,27,46,35,,,,,,,,1.08,1.29,,,0.67,0.8,1.2
O=c1[nH]c(=O)n([C@H]2C[C@H](O)[C@@H](COP(=O)(O)O)O2)cc1F [5-FLUORODEOXYURIDYLATE],,,,,20,20,72,1.06,1.74,0.05,3.6,,,,,,,
C[C@H](NP(=O)(OC[C@H]1O[C@@H](n2cc(F)c(=O)[nH]c2=O)C[C@@H]1O)Oc1cccc2ccccc12)C(=O)OCC1CC1 (mixture of isomers),,1.4,1.1,0.12,,,,,,,,2.2,0.031,,,0.068,0.059,0.014
O=c1[nH]c(=O)n([C@H]2C[C@H](O)[C@@H](CO)O2)cc1F [FLOXURIDINE],Unstable,,,,,,,0.8,,0.04,2.5,,,,,0.05,0.022,
CSCC[C@H](NP(=O)(OC[C@H]1O[C@@H](n2cc(F)c(=O)[nH]c2=O)C[C@@H]1O)Oc1cccc2ccccc12)C(=O)OCc1ccccc1 (mixture of isomers),,8.3,11,1.9,,,,,,,,3.7,0.2,,,0.087,0.19,0.054
O=C(OCc1ccccc1)[C@H](Cc1ccccc1)NP(=O)(OC[C@H]1O[C@@H](n2cc(F)c(=O)[nH]c2=O)C[C@@H]1O)Oc1cccc2ccccc12 (mixture of isomers),,6.8,7.2,5.6,,,,,,,,11,0.23,,,0.16,0.1,0.021
CSCC[C@H](NP(=O)(OC[C@H]1O[C@@H](n2cc(F)c(=O)[nH]c2=O)C[C@@H]1O)Oc1ccccc1)C(=O)OCc1ccccc1 (mixture of isomers),,11,25,4.1,,,,,,,,13,0.76,,,0.15,0.28,0.058
C[C@H](NP(=O)(OC[C@H]1O[C@@H](n2cc(F)c(=O)[nH]c2=O)C[C@@H]1O)Oc1cccc2ccccc12)C(=O)OCCC(C)(C)C (mixture of isomers),,1.3,0.19,0.062,,,,,,,,2.7,0.032,,,0.078,0.053,0.012
C[C@H](NP(=O)(OC[C@H]1O[C@@H](n2cc(F)c(=O)[nH]c2=O)C[C@@H]1O)Oc1cccc2ccccc12)C(=O)OCC(C)(C)C (mixture of isomers),,32,6.7,1.2,,,,,,,,1.9,0.18,,,0.7,0.49,0.093
CCCCCOC(=O)[C@H](CC(C)C)NP(=O)(OC[C@H]1O[C@@H](n2cc(F)c(=O)[nH]c2=O)C[C@@H]1O)Oc1cccc2ccccc12 (mixture of isomers),,7.5,15,1.2,,,,,,,,1.13,0.035,,,0.039,0.071,0.031
CCOC(=O)C(C)(C)NP(=O)(OC[C@H]1O[C@@H](n2cc(F)c(=O)[nH]c2=O)C[C@@H]1O)Oc1cccc2ccccc12 (mixture of isomers),,3.2,6.9,0.82,2,2,7,0.62,0.52,0.21,1.4,3,0.17,,,0.2,0.36,0.056
